High-throughput results from PubChem.
hDAT+cocaine: modulates human dopamine transporter uptake under cocaine. B-score at 10 µM. hit rate 1.3% among 110,000. LLC-PK1 hDAT cells, [14C]-dopamine uptake with cocaine IC80; actives deviate in either direction. Q01959;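 active means Z score or B-score, a plate-position-corrected score, falls beyond the plate's 99.7% confidence bounds, in either direction; inactive means both scores lie inside the 99.7% bounds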;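 further: scored against the spread of the other compound wells on the same plate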
M1 antag: M1 muscarinic receptor (rat) antagonism; hit rate 3.4% among 64,000; CHO-M1 cells, Fluo-4 calcium, ACh EC80 antagonist mode; hits give low values; B-score at 10 µM; P08482;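 active means calcium fluorescence response, raw or row-and-column corrected B-score, differing from the plate sample mean either way at a set confidence level, mostly lower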
M1 ag: agonists of M1 muscarinic receptor | CHO-M1 cells, Fluo-4 calcium fluorescence, agonist mode; hits give high values | hit rate 3% among 64,000 | B-score at 10 µM;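 active means fluorescence rise, raw or as B-score row- and column-corrected plate score, outside the 99.7% band of its plate's samples, either direction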
D1 allo mod: D1 dopamine receptor (human) allosteric modulation; P21728; HEK293 D1, CRE-luciferase, dopamine EC30 potentiation; actives deviate in either direction; B-score at 10 µM; hit rate 5.9% among 58,000; AID 641;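 active means luminescence count or its row- and column-corrected plate score outside the 99.7% band of the plate's sample wells, on either side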
BAP1 block: human BAP1 deubiquitinase inhibition | Q92560 | recombinant BAP1, Ub-AMC hydrolysis fluorescence kinetic; hits give low values | calls only at 20 µM | hit rate 0.48% among 72,000 | AID 436;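 active means activity remaining at or below 50% of control, provided the compound also passes the data quality filters; inactive means the rest, including low values that fail the filters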;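 further: 100% = DMSO wells rate and 0% = substrate alone blank rate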
Target sequence (Q92560 whole entry, looked up): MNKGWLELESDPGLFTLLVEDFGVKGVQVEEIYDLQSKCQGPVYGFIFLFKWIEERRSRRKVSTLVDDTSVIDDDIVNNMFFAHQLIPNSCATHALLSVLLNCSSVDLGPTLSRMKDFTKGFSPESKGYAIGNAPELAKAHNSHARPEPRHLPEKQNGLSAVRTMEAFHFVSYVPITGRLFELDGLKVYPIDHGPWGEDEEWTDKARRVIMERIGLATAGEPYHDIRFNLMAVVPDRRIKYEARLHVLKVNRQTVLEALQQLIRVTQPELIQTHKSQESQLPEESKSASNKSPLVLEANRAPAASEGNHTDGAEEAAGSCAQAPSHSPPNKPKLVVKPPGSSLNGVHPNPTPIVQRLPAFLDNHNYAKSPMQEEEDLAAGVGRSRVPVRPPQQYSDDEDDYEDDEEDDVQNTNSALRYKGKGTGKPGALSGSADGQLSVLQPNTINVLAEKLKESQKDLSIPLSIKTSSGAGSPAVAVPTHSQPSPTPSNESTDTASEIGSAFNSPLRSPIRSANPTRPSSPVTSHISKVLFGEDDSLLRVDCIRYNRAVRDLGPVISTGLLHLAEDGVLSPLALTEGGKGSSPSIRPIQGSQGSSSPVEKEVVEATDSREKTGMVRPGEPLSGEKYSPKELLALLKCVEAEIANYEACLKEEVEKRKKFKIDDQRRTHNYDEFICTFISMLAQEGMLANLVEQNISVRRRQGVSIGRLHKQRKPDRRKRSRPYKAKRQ
HEK293 NFkB inh: lowers PMA/ionomycin-induced NF-kB signal in HEK293 cells; AID 465; inhibition, % at 3 µM; HEK-293 NF-kB luciferase reporter, luminescence; hit rate 0.21% among 62,000;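 active means inhibition above the mean of all tested compounds plus 3 SD, cut at about 40% in these data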;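 further: 0% = stimulated DMSO wells and 100% = 10 µM reference inhibitor 5653914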
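System: NF-kB luciferase reporter HEK-293 cells | Replication: Single test | Control set: DMSO vs reference inhibitor | Evaluation: % inhibition | Schedule: 1 h pretreatment, 16 h stimulation, 37 °C | Probe or stimulus: PMA with ionomycin | Compound dosing: One dose, 3 µM | Detection: Luciferase luminescence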
M1 antag confirm: confirmation of rat M1 muscarinic receptor antagonists. AID 677. hit rate 43% among 1,700. calcium response (max-min fluorescence) at 10 µM. CHO-M1 cells, Fluo-4 calcium, ACh EC80 antagonism; hits give low values. shares compounds with M1 antag;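 active means calcium response below the same-plate mean of wells given acetylcholine alone at its 80%-effect dose, minus 3 SD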;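 further: raw fluorescence intensity difference in arbitrary instrument units and not normalized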
mGluR4 antag: selectivity test for M1 antagonists: human mGluR4 receptor | hit rate 0.9% among 1,700 | shares compounds with M1 antag | fluorescence response (max-min) at 10 µM | CHO-mGluR4 calcium flux, Fluo-4 fluorescence, glutamate EC80; hits give low values;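 active means fluorescence response below the plate's average for near-maximal glutamate wells, less 3 SD of those wells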;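 further: raw unnormalized fluorescence span taken in the window right after glutamate addition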
An asterisk follows results filed as active; i = inactive; . = not tested or not shown. This is a sample that favours compounds with a hit; in the whole collection about 7.2% have one here.

SMILES	hDAT+cocaine	M1 antag	M1 ag	D1 allo mod	BAP1 block	HEK293 NFkB inh	M1 antag confirm	mGluR4 antag
Cc1ccc(C2CC(=O)c3cnc(N4CCN(c5ccccc5)CC4)nc3C2)cc1 (centres undefined)	0.74	-5.8*	-1.7	-0.78	.	8	622	240
CCCCCCCC/C=C\CCCCCCCC(=O)O	-0.0017	.	.	.	.	.	.	.
Nn1c(-c2cccs2)nc2sc3c(c2c1=O)CCCC3	0.48	-4.4*	-0.66	-0.78	.	-54	672	202
CN1CCN(C(=O)N2c3ccccc3C=Cc3ccccc32)CC1	0.74	-18*	1.8	-2.1	i	12	20*	198
O=C(Nc1ccc2c(c1)OCO2)C1CCN(Cc2cnn(-c3ccccc3)c2-n2cccc2)CC1	-0.58	-2.1*	0.32	0.21	i	28	639	281
N#Cc1ccc(-n2nnc3ccccc32)cc1C#N	.	.	.	.	i	.	.	.
COc1ccccc1C1C(C(=O)OC(C)C)=C(C)NC2=C1C(=O)CCC2 (centres undefined)	.	.	.	.	i	.	.	.
O=C(c1ccc2ccccc2c1)N1CCN(c2ccc([N+](=O)[O-])cc2)CC1	.	.	.	.	i	.	.	.
Oc1c(CN2CCCCC2)cc(COCc2ccccc2)c2cccnc12	0.65	-5.4*	-0.46	-0.18	i	32	410*	272
CCOc1ccccc1NC(=O)CC1Nc2ccccc2NC1=O (centres undefined)	0.56	-0.37	-1.3	0.74	i	3	.	.
CC(C)Cn1c(CN2C(=O)c3ccccc3C2=O)nc2ccccc2c1=O	-0.7	-0.21	-0.35	1.6	i	-5	.	.
O=C(OCCN1CCCCC1)c1cc2ccccc2o1	-0.52	-2.4*	-0.73	.	i	14	465	238
O=C(O)CCNc1cc(C(=O)O)ccc1C(=O)O	.	.	.	.	i	.	.	.
CC1(C)Cc2nc3oc4c(N5CCOCC5)ncnc4c3cc2CO1	0.0061	.	.	.	.	.	.	.
Cc1ccc(N(CCCCN2C(=O)c3ccccc3C2=O)C(=O)c2cccc(Cl)c2)cc1	.	.	.	.	i	.	.	.
CCOC(=O)c1[nH]c2ccc(OC)cc2c1NC(=O)CCN1CCCC(C)C1 (centres undefined)	0.055	-3.6*	0.15	.	i	.	370*	242
CNS(=O)(=O)c1cccc(C(=O)OCC(=O)c2cc(C)n(-c3ccc4c(c3)OCO4)c2C)c1	-0.67	-2.3*	-0.9	-0.038	i	22	483	164*
CCC(C)C(NC=C1C(=O)OC(C)(C)OC1=O)C(=O)O (centres undefined)	0.75	.	.	.	.	.	.	.
CSc1nc(NCc2ccco2)c2c3c(sc2n1)CN(C)CC3	0.29	-2.8*	1.7	-4*	.	26	711	250
Cn1c(=O)c2c(nc(OCc3cccnc3)n2Cc2c(F)cccc2Cl)n(C)c1=O	2.1	-1.2*	0.74	0.52	i	7	509*	248
Cn1c(=O)c2c(nc(CN3CCC(C(N)=O)CC3)n2Cc2c(Cl)cccc2Cl)n(C)c1=O	0.29	-4.1*	0.54	-0.55	i	-1	547	246
CCOC(=O)c1c(NC(=O)CSc2nnc(-c3ccccc3)n2CC)sc(C(C)=O)c1C	2.5*	-1.2*	0.058	0.87	i	24	496	204
CC[N+](C)(CC)CCOC(=O)C(O)(c1ccccc1)C1CCCCC1 (centres undefined)	-0.3	-16*	-0.39	0.87	i	.	10*	213
CCN1CCN(Cc2nc3c(c(=O)n(C)c(=O)n3C)n2Cc2cccc3ccccc23)CC1	2.3	-2.8*	0.32	-0.041	i	3	620	255
Cc1cccc(/N=C/c2c(O)n(-c3cc(Cl)ccc3N3CCOCC3)c(=O)c3ccccc23)n1	.	0.54	0.0073	1.4	.	14	.	.
SMILES	hDAT+cocaine	M1 antag	M1 ag	D1 allo mod	BAP1 block	HEK293 NFkB inh	M1 antag confirm	mGluR4 antag
O=C1c2cccc([N+](=O)[O-])c2C(=O)N1c1ccc([N+](=O)[O-])cc1	.	.	.	.	i	.	.	.
c1ccc(CCCNc2ncnc3nc[nH]c23)cc1	0.66	-0.45	1.7	-0.7	i	2	.	.
CCOC(=O)N1CCN(C(=O)c2ccc3c(=O)n(Cc4ccc(OC)cc4)c(=S)[nH]c3c2)CC1	0.7	-1.7	1.8	-0.038	i	18	.	.
CCCCC(=O)OCCN1C(=O)c2cccc3c(N4CCCCC4)ccc(c23)C1=O	.	.	.	.	i	.	.	.
O=C(CN(CCc1ccccc1)C(=O)CNS(=O)(=O)c1ccc(F)cc1)NCC1CCCO1 (centres undefined)	1.2	-2.3*	0.074	-0.34	i	8	642	238
CN(CCC#N)C(=O)COC(=O)c1ccc(Cl)c(S(N)(=O)=O)c1	-0.0042	-12*	0.32	0.79	i	8	642	226
CCN(CC)S(=O)(=O)c1cccc(C(=O)NC(C(=O)Nc2nnc(C3CC3)s2)C(C)C)c1 (centres undefined)	1.2	-2.6*	-0.059	.	i	19	544	256
Cc1ccc(C(=O)C2CCN(CC(=O)NC3CCCCC3)CC2)cc1	0.59	-4.6*	-1.3	-0.041	i	14	545*	222
COc1ccc(C(=O)Nc2cccc(C(F)(F)F)c2)cc1OC	.	.	.	.	i	.	.	.
CCS(=O)(=O)c1ccc2c(c1)N(S(C)(=O)=O)CC(C(=O)NC1CC1)O2 (centres undefined)	-1.1	.	.	.	.	.	.	.
CC(C)Cn1c(SCC(=O)N2CCN(S(=O)(=O)c3ccccc3)CC2)nc2ccccc21	1.2	-2.6*	2.4	0.24	i	7	348*	198
CCC(C)(C)n1nnnc1C(c1cc2ccc(OC)cc2[nH]c1=O)N1CCc2ccccc21 (centres undefined)	1.1	-0.46	1.4	0.11	i	-5	.	.
CCCC(C)c1nnc(NC(=O)C2CCCO2)s1 (centres undefined)	-0.88	-3.5*	0.73	-0.64	i	-2	198*	246
CCOC(=O)N1CCN(C(=O)c2ccc3c(=O)n(CCc4ccccc4)c(=O)[nH]c3c2)CC1	-0.15	-5.1*	-0.98	-0.18	i	14	296*	246
CCC(O)CNc1nc(SC)nc2sc3c(c12)CCN(C)C3 (centres undefined)	-1.1	-4.3*	0.0092	.	.	14	154*	197
COc1cc(OC)cc(C(=O)Nc2cccc(NC(C)=O)c2)c1	1.7	-3.6*	-0.81	.	i	-1	666	242
Cn1c2ccccc2c2nnc(SCC(=O)N3c4ccccc4Sc4ccccc43)nc21	.	.	.	.	i	.	.	.
O=C(C1CC1)N(CCN(C(=O)C1CC1)c1ccccc1)c1ccccc1	0.83	.	.	.	.	.	.	.
CC1CC(C)CN(S(=O)(=O)c2ccc(C(=O)NCCCn3ccnc3)cc2)C1 (centres undefined)	-0.72	-0.74	0.24	0.16	i	-30	.	.
CCOc1ccccc1C(=O)Nc1ccc(CC)cc1	.	.	.	.	i	.	.	.
CN(C)c1nc2c(c(=O)[nH]c(=O)n2C)n1Cc1ccccc1Br	-0.046	-2.9*	0.18	-0.61	i	10	678	242
Cc1ccc2nc(NC3=NCN(CCN4CCOCC4)CN3)nc(C)c2c1	.	-2.6*	0.77	-0.011	i	24	317*	233
